Experimental data reported in ChEMBL document CHEMBL1155063 (Bioorg Med Chem, 2008).

Columns and labels:
TK-10 = assay: Cytotoxicity against human TK10 cells at 10 uM after 48 hrs by MTT assay; type: functional; settings: TK-10, 48 h, values are per cent of control
Summary of the method: (§1)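 Single-dose screen in the NCI 60-cell-line panel, run according to the Developmental Therapeutics Program protocol (one-dose mean graph). The result is the growth percentage of treated cells relative to untreated control cells.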

UO-31 = assay: Cytotoxicity against human UO31 cells at 10 uM after 48 hrs by MTT assay; type: functional; settings: UO-31, 48 h, values are per cent of control; summary of the method: as §1
M14 = assay: Cytotoxicity against human M14 cells at 10 uM after 48 hrs by MTT assay; type: functional; settings: M14, 48 h, values are per cent of control
Summary of the method: (§2)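 Single-dose screen on the NCI 60-cell-line panel, run to the Developmental Therapeutics Program protocol (one-dose mean graph). Each value is the growth percentage of treated cells against untreated control cells.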

Malme-3M = assay: Cytotoxicity against human MALME3M cells at 10 uM after 48 hrs by MTT assay; type: functional; settings: values are per cent of control; summary of the method: as §2
SK-MEL-5 = assay: Cytotoxicity against human SK-MEL-5 cells at 10 uM after 48 hrs by MTT assay; type: functional; settings: SK-MEL-5, 48 h, values are per cent of control; summary of the method: as §2
UACC-257 = assay: Cytotoxicity against human UACC257 cells at 10 uM after 48 hrs by MTT assay; type: functional; settings: UACC-257, 48 h, values are per cent of control; summary of the method: as §1
UACC-62 = assay: Cytotoxicity against human UACC62 cells at 10 uM after 48 hrs by MTT assay; type: functional; settings: UACC-62, 48 h, values are per cent of control; summary of the method: as §1
SF-539 = assay: Cytotoxicity against human SF539 cells at 10 uM after 48 hrs by MTT assay; type: functional; settings: SF-539, 48 h, values are per cent of control; summary of the method: as §2
SNB-19 = assay: Cytotoxicity against human SNB19 cells at 10 uM after 48 hrs by MTT assay; type: functional; settings: SNB-19, 48 h, values are per cent of control; summary of the method: as §2
[1] = Cytotoxicity against human H1299 cells at 100 uM after 48 hrs by MTT assay realtive to control; type: functional; settings: NCI-H1299, 48 h
Summary of the method: (§3)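 H1299 non-small-cell lung cells were kept in RPMI 1640 with 10% FBS and penicillin/streptomycin at 37 °C under 5% CO2. About 2 × 10^3 cells per well were pre-incubated for 24 h. Compound was added from freshly made DMSO solution diluted in complete medium and left for 48 h. MTT was then added for 4 h at 37 °C, followed by 20% SDS/50% DMF lysis buffer for 16 h at 37 °C, and absorbance read at 550 nm.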

[2] = Cytotoxicity against human H1299 cells at 10 uM after 48 hrs by MTT assay realtive to control; type: functional; settings: NCI-H1299, 48 h; summary of the method: as §3
[3] = Cytotoxicity against human TERT immortalized BJ1 cells at 100 uM after 48 hrs by MTT assay relative to control; type: cell-based, BJ
Summary of the method: (§4)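 hTERT-immortalized BJ1 fibroblasts were grown in DMEM with 10% FCS, 1 mM pyruvate and 4 mM […]. Cells (about 2 × 10^3 per well) were seeded and held 24 h at 37 °C. Compounds were freshly dissolved in DMSO, diluted into medium and left on the cells 48 h. MTT was added for 4 h, then SDS/DMF lysis buffer for 16 h. Absorbance was read at 550 nm and expressed relative to untreated cells (100%).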

[4] = Cytotoxicity against human TERT immortalized BJ1 cells at 10 uM after 48 hrs by MTT assay relative to control; type: cell-based, BJ; summary of the method: as §4
EKVX = assay: Cytotoxicity against human EKVX cells at 10 uM after 48 hrs by MTT assay; type: functional; summary of the method: as §2
HOP-62 = assay: Cytotoxicity against human HOP62 cells at 10 uM after 48 hrs by MTT assay; type: functional; settings: HOP-62, 48 h; summary of the method: as §2
HOP-92 = assay: Cytotoxicity against human HOP92 cells at 10 uM after 48 hrs by MTT assay; type: functional; settings: HOP-92, 48 h; summary of the method: as §2
NCI-H226 = assay: Cytotoxicity against human NCI-H226 cells at 10 uM after 48 hrs by MTT assay; type: functional; settings: NCI-H226, 48 h; summary of the method: as §2
NCI-H23 = assay: Cytotoxicity against human NCI-H23 cells at 10 uM after 48 hrs by MTT assay; type: functional; settings: NCI-H23, 48 h; summary of the method: as §2
COLO 205 = assay: Cytotoxicity against human COLO205 cells at 10 uM after 48 hrs by MTT assay; type: functional; settings: COLO 205, 48 h, values are per cent of control; summary of the method: as §2
KM12 = assay: Cytotoxicity against human KM12 cells at 10 uM after 48 hrs by MTT assay; type: functional; settings: KM12, 48 h; summary of the method: as §2
Hs-578T = assay: Cytotoxicity against human HS578T cells at 10 uM after 48 hrs by MTT assay; type: functional; settings: values are per cent of control; summary of the method: as §2
MCF7 = assay: Cytotoxicity against human MCF7 cells at 10 uM after 48 hrs by MTT assay; type: functional; settings: MCF7, 48 h, values are per cent of control; summary of the method: as §2
MDA-MB-435 = assay: Cytotoxicity against human MDA-MB-435 cells at 10 uM after 48 hrs by MTT assay; type: functional; settings: MDA-MB-435, 48 h; summary of the method: as §2
T47D = assay: Cytotoxicity against human T47D cells at 10 uM after 48 hrs by MTT assay; type: functional; summary of the method: as §1
OVCAR-8 = assay: Cytotoxicity against human OVCAR8 cells at 10 uM after 48 hrs by MTT assay; type: functional; settings: OVCAR-8, 48 h; summary of the method: as §2
K562 = assay: Cytotoxicity against human K562 cells at 10 uM after 48 hrs by MTT assay; type: functional; settings: K562, 48 h; summary of the method: as §2
RPMI-8226 = assay: Cytotoxicity against human RPMI-8226 cells at 10 uM after 48 hrs by MTT assay; type: functional; settings: RPMI-8226, 48 h; summary of the method: as §2
786-0 = assay: Cytotoxicity against human 786-0 cells at 10 uM after 48 hrs by MTT assay; type: functional; settings: 786-0, 48 h; summary of the method: as §2
A498 = assay: Cytotoxicity against human A498 cells at 10 uM after 48 hrs by MTT assay; type: functional; settings: A498, 48 h; summary of the method: as §2
ACHN = assay: Cytotoxicity against human ACHN cells at 10 uM after 48 hrs by MTT assay; type: functional; summary of the method: as §2
NCI-H460 = assay: Growth percent of human NCI-H460 cells at 10 uM after 48 hrs by MTT assay; settings: NCI-H460, 48 h
[5] = Cell viability of human H1299 cells at 1 uM after 48 hrs by MTT assay relative to control; settings: NCI-H1299, 48 h
[6] = molecular target: T1, Telomerase reverse transcriptase (Homo sapiens, UniProt O14746); assay: Effect on human TERT expressed in BJ1 cells at 1 uM after 24 hrs by SEAP assay realtive to control; settings: BJ
[7] = molecular target: T1, Telomerase reverse transcriptase; assay: Effect on human TERT expressed in H1299 cells at 1 uM after 24 hrs by SEAP assay relative to control
HCC 2998 = assay: Growth percent of human HCC2998 cells at 10 uM after 48 hrs by MTT assay; settings: HCC 2998, 48 h

T1 sequence (O14746 whole entry): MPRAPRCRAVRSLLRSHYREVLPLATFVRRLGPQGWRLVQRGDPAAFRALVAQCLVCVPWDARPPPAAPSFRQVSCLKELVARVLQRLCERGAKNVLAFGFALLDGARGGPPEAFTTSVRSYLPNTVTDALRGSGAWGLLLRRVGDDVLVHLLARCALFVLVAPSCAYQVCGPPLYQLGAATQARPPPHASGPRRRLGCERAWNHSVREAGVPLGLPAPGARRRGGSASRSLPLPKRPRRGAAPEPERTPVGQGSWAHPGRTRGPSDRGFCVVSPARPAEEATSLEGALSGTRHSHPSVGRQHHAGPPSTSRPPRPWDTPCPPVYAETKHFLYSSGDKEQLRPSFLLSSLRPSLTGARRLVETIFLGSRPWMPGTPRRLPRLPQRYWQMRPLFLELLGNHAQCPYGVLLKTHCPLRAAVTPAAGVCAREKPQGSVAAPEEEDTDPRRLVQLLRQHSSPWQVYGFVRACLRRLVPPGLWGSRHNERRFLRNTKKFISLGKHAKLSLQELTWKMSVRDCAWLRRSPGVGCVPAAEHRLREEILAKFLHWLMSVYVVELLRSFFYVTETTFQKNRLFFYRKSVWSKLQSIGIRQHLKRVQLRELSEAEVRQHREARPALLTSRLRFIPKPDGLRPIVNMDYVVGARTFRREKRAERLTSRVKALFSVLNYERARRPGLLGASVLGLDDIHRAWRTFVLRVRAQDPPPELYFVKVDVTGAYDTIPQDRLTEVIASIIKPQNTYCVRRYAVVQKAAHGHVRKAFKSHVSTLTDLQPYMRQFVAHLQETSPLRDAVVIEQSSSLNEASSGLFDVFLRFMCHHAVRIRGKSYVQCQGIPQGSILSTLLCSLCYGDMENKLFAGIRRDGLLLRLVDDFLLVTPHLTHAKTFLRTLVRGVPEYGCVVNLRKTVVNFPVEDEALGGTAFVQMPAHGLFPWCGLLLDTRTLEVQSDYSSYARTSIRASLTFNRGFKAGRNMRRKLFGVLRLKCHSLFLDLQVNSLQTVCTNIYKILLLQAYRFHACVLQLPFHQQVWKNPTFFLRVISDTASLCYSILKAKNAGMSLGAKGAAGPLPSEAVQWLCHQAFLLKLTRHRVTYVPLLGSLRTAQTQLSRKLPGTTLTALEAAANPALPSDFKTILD

Structure (SMILES) | growth, % of control at 10 µM (TK-10) | growth, % of control at 10 µM (UO-31) | growth, % of control at 10 µM (M14) | growth, % of control at 10 µM (Malme-3M) | growth, % of control at 10 µM (SK-MEL-5) | growth, % of control at 10 µM (UACC-257) | growth, % of control at 10 µM (UACC-62) | growth, % of control at 10 µM (SF-539) | growth, % of control at 10 µM (SNB-19) | viability at 100 µM [1] | viability at 10 µM [2] | viability at 48 h, 100 µM [3] | viability at 48 h, 10 µM [4] | growth percent at 10 µM (EKVX) | growth percent at 10 µM (HOP-62) | growth percent at 10 µM (HOP-92) | growth percent at 10 µM (NCI-H23) | growth, % of control at 10 µM (COLO 205) | growth, % of control at 10 µM (Hs-578T) | growth, % of control at 10 µM (MCF7) | further results
CCN(CC)CCC(=O)Nc1ccc2c(c1)C(=O)c1cc(NC(=O)CCN(CC)CC)ccc1C2=O | 17.2% | -31.5% | 62.8% | 62.4% | 82.8% | -14.5% | 44.5% | 37.1% | 75.8% | 1% | 41% | 36% | 55% | 60% | 11.7% | 9.7% | 30.3% | -49.7% | -23.8% | 9.34% | growth percent at 10 µM (NCI-H226): 49.9%; growth, % of control at 10 µM (KM12; values are per cent of control): 21.8%; growth percent at 10 µM (MDA-MB-435): 71.1%; growth percent at 10 µM (T47D): 68.6%; growth percent at 10 µM (OVCAR-8): 4.3%; growth percent at 10 µM (K562): 8.1%; growth percent at 10 µM (RPMI-8226): -29%; growth percent at 10 µM (786-0): 24.7%; growth percent at 10 µM (A498): -38.8%; growth percent at 10 µM (ACHN): 11.1%; growth percent at 10 µM (NCI-H460): 9.5%; cell viability at 1 µM [5]: 106%; residual activity [6]: 84%; residual activity [7]: 76%
CC(=O)Nc1ccc2c(c1)C(=O)c1cc(NC(C)=O)ccc1C2=O | 118% | 96.4% | 105% | 111% | 109% | 27% | 101% | 103% | 94.4% | 55% | 83% | 91% | 91% | 95.3% | 111% | 101% | 94.2% | 120% | 133% | 96.9% | growth percent at 10 µM (KM12): 106%; growth percent at 10 µM (MDA-MB-435): 109%; growth percent at 10 µM (T47D): 96.2%; growth percent at 10 µM (OVCAR-8): 99.8%; growth percent at 10 µM (K562): 98.5%; growth percent at 10 µM (RPMI-8226): 121%; growth percent at 10 µM (786-0): 97.7%; growth percent at 10 µM (A498): 116%; growth percent at 10 µM (ACHN): 96.9%; growth percent at 10 µM (HCC 2998): 105%; growth percent at 10 µM (NCI-H460): 109%; cell viability at 1 µM [5]: 117%; residual activity [6]: 123%; residual activity [7]: 97%
